ChEMBL document CHEMBL4513216, “Probing the Open Global Health Chemical Diversity Library for Multistage-Active Starting Points for Next-Generation Antimalarials” (ACS Infect Dis, 2020)

Assay: Toxicity liver stage against HepG2, at 10uM
Type: cell-based
Set-up: test concentration 10 uM, cell line HepG2-A16-CD81EGFP
Conditions: human, HepG2-A16-CD81EGFP cells; read-out: INHIBITION
Summary of the method: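 Uninfected HepG2-A16-CD81EGFP cells, 3 × 10^3 per well, 1536-well, plated on prespotted compound at 10 μM final, parasite-free screening media added to match infected plates; puromycin 10 μM positive, DMSO 0.5% negative; run in parallel with 48 h PbLuc assay at 37 °C, 5% CO2; viability by CellTiter-Glo luminescence, normalized to controls.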

| Compound | cytotoxicity at 10 µM |
| --- | --- |
| Nc1ncncc1-c1noc([C@@H]2CCCN2Cc2cccnc2)n1 | -7.29% |
| CCCNC(=O)c1sccc1N(C)S(=O)(=O)c1ccc(Cl)cc1 | 9.22% |
| O=S(=O)(C1CC1)N1CCO[C@H]2[C@H](OCC3CCCC3)CC[C@@H]21 | -5.58% |
| COCCO[C@H]1CCN(C(=O)c2ccno2)[C@H]1Cc1cnn(C)c1 | -5.45% |
| O=C1CCOC[C@]2(CN(Cc3ccccc3)C[C@H]2c2ccccc2F)N1 | -1.02% |
| CC(=O)N1CCCC1c1nc(CN(C)C(=O)C(C)C)cc(N(C)C)n1 (stereo not given) | -2.62% |
| CS(=O)(=O)N[C@@H]1CN(Cc2ccc3ncccc3c2)C[C@H]1O | -4.34% |
| Cn1nccc1CN1CCOC(c2ccc(-c3cncnc3)cn2)C1 (stereo not given) | 3.27% |
| CN(C)c1ncc(CN2CCOC(C(=O)Nc3ccccc3)C2)cn1 (stereo not given) | -3.14% |
| CN(C)c1cccc(C2CCCN2c2nc3c(cnn3C)c(=O)[nH]2)c1 (stereo not given) | 0.91% |
| CCN(Cc1cnn(C)c1)S(=O)(=O)c1ccc(NC(=O)C(C)(C)C)cc1 | 0.165% |
| CC(=O)NCC1CN(c2ccc3c(Cl)ccnc3c2F)CCO1 (stereo not given) | 5.29% |
| CC(=O)N1CCC[C@H]1C(=O)N(C)CCCOc1ccccc1 | -1.18% |
| Cn1cc(Br)cc(NC(=O)CC2CCC2)c1=O | -8.15% |
| O=C(CN1CCOC(Cn2cncn2)C1)NC(C1CC1)C1CC1 (stereo not given) | -49.5% |
| O=C(COCC1CC1)Nc1cc(-c2ccc(Br)s2)n[nH]1 | -155% |
| O=C(Nc1nnn[nH]1)c1ccc(I)c(F)c1 | -2.56% |
| CCC(NC(=O)CNC(=O)OC)c1cc(F)ccc1F (stereo not given) | -5.03% |
| FC(F)(F)COc1ccc(CSCc2ccon2)cn1 | -4.52% |
| COc1ccc(CNc2cccnc2-n2cccn2)cc1OC | 7.25% |

| Compound | cytotoxicity at 10 µM |
| --- | --- |
| O=C(CN1CCN(CCO)CC1)NC(C1CC1)C1CC1 | -6.56% |
| CCC[C@@H](NC(N)=O)C(=O)N1CCc2c(Cl)cccc2C1 | 5.79% |
| N#Cc1ccc(CNCC2CCN(CCO)CC2)cc1 | -9.7% |
| CCS(=O)(=O)N1Cc2cncn2CC(C(=O)NCC2CC2)C1 (stereo not given) | -97.6% |
| COCC(=O)N1CCC2(CC1)CN(c1cncnc1)C(=O)CO2 | -78.6% |
| Cc1noc([C@@H]2CCO[C@@H]3CCN(Cc4cccs4)C[C@@H]32)n1 | -74.6% |
| CC(C)NC(=O)C1CN(C(=O)COc2ccccc2)CC12CCOCC2 (stereo not given) | -78.3% |
| CCc1nc(C)c(C(=O)N2CCNCC2C(=O)NCc2ccncc2)o1 (stereo not given) | -3.64% |
| Fc1ccc(N2CCCN(Cc3ccc(-c4cc[nH]n4)o3)CC2)cc1 | 0.898% |
| CC(C)CCn1cc(C(C(=O)O)N2CCC(c3ccncc3)CC2)cn1 (stereo not given) | 3.34% |
| COC[C@]1(O)CCN(C2CCN(c3ccc(OC)cc3)CC2)CC1(C)C | -3.17% |
| COc1ccccc1CN1C(=O)O[C@@H]2CN(c3nc(C)cc(C)n3)C[C@@H]21 | 0.819% |
| Cc1ccc([C@@H]2CN(S(=O)(=O)N3CCC(C)CC3)C[C@H]2N(C)C)cc1 | -3.59% |
| O=C(Nc1ccccc1CCO)c1cccc(CN2CC[C@H](O)C2)c1 | 8.77% |
| O=C1CC[C@H]2CN(Cc3cccnc3)CC[C@H]2N1CCc1c[nH]cn1 | -1.36% |
| CN(Cc1cc(-c2ccncc2)no1)C(=O)[C@@H]1CSCN1C | -2.62% |
| Cc1ccc2c(C)c(C(=O)NCc3csc(N)n3)oc2c1 | -2.83% |
| Cc1ccc(CCNc2nc(-c3ccncc3)nc3c2CCNCC3)o1 | -132% |
| COCCCN(Cc1cnc(-c2ccccn2)nc1)C1CCN(C)CC1 | -0.988% |
| CCC(CO)N(Cc1ccccn1)C(=O)c1ccc(F)c(F)c1 (stereo not given) | -0.273% |
